Residue numbers refer to the chain shown, from its start.
How the values were obtained:
[1] = molecular target: T1, Nonstructural protein 5A (Hepatitis C virus) (UniProt Q5L478); assay: Inhibition of HCV GT1a NS5A assessed as suppression of replicon RNA level by real-time PCR analysis; settings: Hepatitis C virus subtype 1a
T1 sequence (whole entry): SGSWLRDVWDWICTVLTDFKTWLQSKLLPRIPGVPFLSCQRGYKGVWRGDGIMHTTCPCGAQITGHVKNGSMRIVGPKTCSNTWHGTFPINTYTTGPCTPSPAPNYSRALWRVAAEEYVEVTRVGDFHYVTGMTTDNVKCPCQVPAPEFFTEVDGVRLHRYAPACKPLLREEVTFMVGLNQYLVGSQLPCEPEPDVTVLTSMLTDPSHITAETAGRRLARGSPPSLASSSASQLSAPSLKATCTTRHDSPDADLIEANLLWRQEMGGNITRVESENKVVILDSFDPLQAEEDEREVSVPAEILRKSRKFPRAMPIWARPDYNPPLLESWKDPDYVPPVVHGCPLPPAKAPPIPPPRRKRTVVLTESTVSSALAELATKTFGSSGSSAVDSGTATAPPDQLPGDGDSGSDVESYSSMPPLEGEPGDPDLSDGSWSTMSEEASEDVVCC

[2] = molecular target: T1, Nonstructural protein 5A (Hepatitis C virus); assay: Inhibition of HCV GT1b NS5A assessed as suppression of replicon RNA level by real-time PCR analysis; settings: Hepatitis C virus subtype 1b
[3] = molecular target: T1, Nonstructural protein 5A (Hepatitis C virus); assay: Inhibition of HCV GT2a NS5A assessed as suppression of replicon RNA level by real-time PCR analysis; settings: Hepatitis C virus subtype 2a
[4] = molecular target: T1, Nonstructural protein 5A (Hepatitis C virus); assay: Inhibition of HCV GT2b NS5A assessed as suppression of replicon RNA level by real-time PCR analysis; settings: Hepatitis C virus subtype 2b
Summary of the method: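 GT2b replicon, which carries the naturally occurring NS5A 31M resistance-associated variant; potency given as EC90 in nM.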

[5] = molecular target: T1, Nonstructural protein 5A (Hepatitis C virus); assay: Inhibition of HCV GT3a NS5A assessed as suppression of replicon RNA level by real-time PCR analysis; settings: Hepatitis C virus subtype 3a
[6] = molecular target: T1, Nonstructural protein 5A (Hepatitis C virus); assay: Inhibition of HCV GT4a NS5A assessed as suppression of replicon RNA level by real-time PCR analysis; settings: Hepatitis C virus subtype 4a
[7] = test system: T2, Nonstructural protein 5A (Hepatitis C virus), Q5L478 [Y93H]; assay: Inhibition of HCV GT1a NS5A Y93H mutant assessed as suppression of replicon RNA level by real-time PCR analysis; settings: Hepatitis C virus subtype 1a
T2 sequence (whole entry): T1 sequence (whole entry) with Y93H

[8] = test system: Nonstructural protein 5A (Hepatitis C virus), Q5L478 [UNDEFINED MUTATION]; assay: Inhibition of HCV GT1a NS5A L31V mutant assessed as suppression of replicon RNA level by real-time PCR analysis; settings: Hepatitis C virus subtype 1a

| SMILES | EC90 [1] [nM] | EC90 [2] [nM] | EC90 [3] [nM] | EC90 [4] [nM] | EC90 [5] [nM] | EC90 [6] [nM] | EC90 [7] [nM] | EC90 [8] [nM] |
| --- | --- | --- | --- | --- | --- | --- | --- | --- |
| COC(=O)N[C@H](C(=O)N1C[C@H](F)C[C@H]1c1ncc(-c2ccc3c(c2)OC(c2ccccc2)n2c-3cc3cc(-c4cnc([C@@H]5C[C@@H](F)CN5C(=O)[C@@H](NC(=O)OC)C(C)C)[nH]4)ccc32)[nH]1)C(C)C (mixture of isomers) | 0.01 | 0.004 | 0.7 | 63 | 2 | 0.2 | 2 | 10 |
| COC(=O)N[C@H](C(=O)N1CCC[C@H]1c1ncc(-c2ccc3c(c2)OCn2c-3cc3cc(-c4cnc([C@@H]5CCCN5C(=O)[C@@H](NC(=O)OC)C(C)C)[nH]4)ccc32)[nH]1)C(C)C | 0.02 | 0.02 | 0.02 | 76 | 1 | 0.2 | 100 | 7 |
| COC(=O)N[C@H](C(=O)N1CCC[C@H]1c1ncc(-c2ccc3c(c2)c(F)c2n3C(c3ccccc3)Oc3cc(-c4cnc([C@@H]5C[C@@H](F)CN5C(=O)[C@@H](NC(=O)OC)C(C)C)[nH]4)ccc3-2)[nH]1)C(C)C (stereo partly drawn) | 0.002 | 0.001 | 0.003 | 33 | 0.2 | 0.04 | 2 | 1 |
| COC(=O)N[C@H](C(=O)N1CCC[C@H]1c1ncc(-c2cc(F)c3c(c2)OC(c2ccccc2)n2c-3cc3cc(-c4cnc([C@@H]5C[C@@H](F)CN5C(=O)[C@@H](NC(=O)OC)C(C)C)[nH]4)ccc32)[nH]1)C(C)C (mixture of isomers) | 0.003 | 0.003 | 0.01 | 32 | 0.3 | 0.05 | 4 | 2 |
| COC(=O)N[C@H](C(=O)N1CCC[C@H]1c1ncc(-c2ccc3c(c2)O[C@@H](c2ccccc2)n2c-3c(F)c3cc(-c4cnc([C@@H]5CCCN5C(=O)[C@@H](NC(=O)OC)C(C)C)[nH]4)ccc32)[nH]1)C(C)C | 0.007 | 0.007 | 0.004 | 15 | 0.3 | 0.06 | 25 | 0.7 |
| COC(=O)N[C@H](C(=O)N1CCC[C@H]1c1ncc(-c2ccc3c(c2)OCn2c-3cc3cc(-c4cnc([C@@H]5CCCN5C(=O)[C@@H](NC(=O)OC)C(C)C)[nH]4)cc(F)c32)[nH]1)C(C)C | 0.1 | 0.01 | 0.1 | > 100 | > 10 | 0.2 | 139 | 3 |
| COC(=O)N[C@H](C(=O)N1CCC[C@H]1c1ncc(-c2ccc3c(c2)OCn2c-3cc3cc(-c4cnc([C@@H]5CCCN5C(=O)[C@@H](NC(=O)OC)C(C)C)[nH]4)c(F)cc32)[nH]1)C(C)C | 0.007 | 0.007 | 0.02 | 150 | 5 | 0.2 | 77 | 68 |
| COC(=O)N[C@H](C(=O)N1CCC[C@H]1c1ncc(-c2ccc3c(c2)cc2n3C(c3ccccc3)Oc3cc(-c4cnc([C@@H]5C[C@@H](F)CN5C(=O)[C@@H](NC(=O)OC)C(C)C)[nH]4)cc(F)c3-2)[nH]1)C(C)C (mixture of isomers) | 0.004 | 0.003 | 0.04 | 16 | 0.1 | 0.07 | 1 | 2 |
| COC(=O)N[C@H](C(=O)N1CCC[C@H]1c1ncc(-c2ccc3c(c2)cc2n3C(c3cccc(OC)c3)Oc3cc(-c4cnc([C@@H]5C[C@@H](F)CN5C(=O)[C@@H](NC(=O)OC)C(C)C)[nH]4)cc(F)c3-2)[nH]1)C(C)C (stereo partly drawn) | 0.002 | 0.007 | – | 19 | 0.1 | – | 0.6 | 0.3 |
| COC(=O)N[C@H](C(=O)N1CCC[C@H]1c1ncc(-c2cc(F)c3c(c2)O[C@@H](c2ccccc2)n2c-3c(Cl)c3cc(-c4cnc([C@@H]5CCCN5C(=O)[C@@H](NC(=O)OC)C(C)C)[nH]4)ccc32)[nH]1)C(C)C | 0.02 | 0.006 | 0.03 | 42 | 2 | 0.04 | 51 | 0.4 |
| COC(=O)N[C@H](C(=O)N1CCC[C@H]1c1ncc(-c2ccc3c(c2)OCn2c-3c(-c3ccccc3)c3cc(-c4cnc([C@@H]5CCCN5C(=O)[C@@H](NC(=O)OC)C(C)C)[nH]4)ccc32)[nH]1)C(C)C | 0.09 | 0.004 | 0.01 | 204 | 3 | 0.09 | 5000 | 4 |
| COC(=O)N[C@H](C(=O)N1C[C@H](F)C[C@H]1c1ncc(-c2cc(F)c3c(c2)OC(c2cccc(OC)c2)n2c-3cc3cc(-c4cnc([C@@H]5C[C@@H](F)CN5C(=O)[C@@H](NC(=O)OC)C(C)C)[nH]4)ccc32)[nH]1)C(C)C (stereo partly drawn) | 0.006 | 0.007 | – | 39 | – | – | 0.07 | 2 |
| COC(=O)N[C@H](C(=O)N1CCC[C@H]1c1ncc(-c2ccc3c(c2)OCn2c-3c(C3CC3)c3cc(-c4cnc([C@@H]5CCCN5C(=O)[C@@H](NC(=O)OC)C(C)C)[nH]4)ccc32)[nH]1)C(C)C | 0.03 | 0.004 | 0.005 | 122 | 10 | 0.3 | 100 | 8 |
| COC(=O)N[C@H](C(=O)N1CCC[C@H]1c1nc(-c2ccc3c(c2)O[C@@H](c2ccccc2)n2c-3cc3cc(-c4c[nH]c([C@@H]5CCCN5C(=O)[C@@H](NC(=O)OC)C(C)C)n4)ccc32)c[nH]1)C(C)C | – | – | 0.019 | – | 0.12 | 0.016 | – | – |
| COC(=O)N[C@H](C(=O)N1CCC[C@H]1c1ncc(-c2ccc3c(c2)cc2n3[C@H](c3ccccc3)Oc3cc(-c4cnc([C@@H]5CCCN5C(=O)[C@@H](NC(=O)OC)C(C)C)[nH]4)c(F)cc3-2)[nH]1)C(C)C | 0.003 | 0.003 | 0.003 | > 100 | 1 | 0.02 | 62 | 1 |
| COC(=O)N[C@H](C(=O)N1C[C@H](F)C[C@H]1c1ncc(-c2cc(F)c3c(c2)OC(c2cccc(OC(F)(F)F)c2)n2c-3cc3cc(-c4cnc([C@@H]5C[C@@H](F)CN5C(=O)[C@@H](NC(=O)OC)C(C)C)[nH]4)ccc32)[nH]1)C(C)C (stereo partly drawn) | 0.006 | 0.005 | – | 52 | – | – | 0.2 | 7 |
| COC(=O)N[C@H](C(=O)N1CCC[C@H]1c1ncc(-c2ccc3c(c2)OC(c2ccccc2)n2c-3c(F)c3cc(-c4cnc([C@@H]5C[C@@H](F)CN5C(=O)[C@@H](NC(=O)OC)C(C)C)[nH]4)ccc32)[nH]1)C(C)C (mixture of isomers) | 0.005 | 0.003 | 0.03 | – | 2 | 0.1 | 2 | 2 |
| COC(=O)N[C@H](C(=O)N1CCC[C@H]1c1ncc(-c2ccc3c(c2)cc2n3[C@H](c3ccccc3)Oc3c-2ccc(-c2cnc([C@@H]4CCCN4C(=O)[C@@H](NC(=O)OC)C(C)C)[nH]2)c3F)[nH]1)C(C)C | 0.04 | 0.003 | 0.4 | > 100 | > 10 | 1 | > 100 | 36 |
| COC(=O)N[C@H](C(=O)N1C[C@H](F)C[C@H]1c1ncc(-c2ccc3c(c2)OC(c2ccccc2)n2c-3c(F)c3cc(-c4cnc([C@@H]5C[C@@H](F)CN5C(=O)[C@@H](NC(=O)OC)C(C)C)[nH]4)ccc32)[nH]1)C(C)C (mixture of isomers) | 0.02 | 0.005 | 0.3 | 58 | 8 | 0.3 | 2 | 7 |

— ChEMBL document CHEMBL4431385, “Substituted tetracyclic indole core derivatives of HCV NS5A inhibitor MK-8742” (Bioorg Med Chem Lett, 2016)
